From the RNAGym collection of RNA variant scans (doi:10.1126/science.aae0568)
This sample holds only a part of the variants without activity.

B1: tRNA (parent)
chain: GUUCCGUUGGCGUAAUGGUAACGCGUCUCCCUCCUAAGGAGAAGACUGCGGGUUCGAGUCCCGUACGGAACG

Variants of: B1
Experiment: yeast fitness relative to wild type (ratio to wild type); higher = fitter; tRNA-Arg(CCU), competitive growth, 37 C, YPD
How it was run: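 Start and end populations of a pooled competition were compared by 100-nucleotide paired-end sequencing of gene amplicons. The Saccharomyces cerevisiae strains carried tRNA-Arg(CCU) gene variants at the native genomic locus, synthesised with a 3% per-site mutation rate at 69 sites, and competed in YPD at 37°C for 24 hours in six parallel replicates. Darwinian fitness relative to wild type was based on the change in genotype frequencies. Genotypes required ≥ 100 starting reads, and estimates < 0.5 were set to 0.5.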

Variant	yeast fitness
GUUCCGUUGACGUAAUGGUAACGCGUGUCCCUCCUAAGGAGAAGACUGCGGGUUCGAGUCCCCUACGGAACG	≤ 0.5
GUUCCGUUGACGUAAUGGUAACGCGUCUCCCUCCUAAGGAGAAGUCUGCGGGGUCGAGUCCCGUACGGAACG	≤ 0.5
GUUCCGUUGACGUAAUGGUAAGGCGUCUCCCUCCUAGAGAGAAGACUGCGCGGUCGAGUCCCGUACGGAACG	≤ 0.5
GUUCCGUUGAAGUAAUGGUAACGCGUCUCCCUCCUAAGCAGAACACUGCGGCCUCGAGUCCCGUAGGGAACG	≤ 0.5
GUUCCGUUGACGUAAUGGUAACGCGUAUCCCUCUUAAGGAGAAGACUGCGGGUUCGGGUCCCGUACGGAACG	≤ 0.5
GUUCCGUUGAAGUAAUGGUAACGCGUCUACCUCCUAAGGAGAAGACUGCGGGUUCGAGUCCCGUAUGGAACG	≤ 0.5
GUUCCGUUGACGUAAUGGUAACGCGUCUACCUCCUAAGGAGAAGACUGCGGGUUGGAGUCCCGUGCGGAACG	0.649
GUUCCGUUGACGUAAUGGUAACGCGUCUCCCUCCUAAGGAGAAGGGUGCGGGUGCGAGUCCCGUACGGACCG	0.532
GUUCCGUUGACGUAAUGGUAACGCGUCUGCCUCCUAAGGAGAAGACUGCGGGAUCCAGUCCGGUACGGCACG	≤ 0.5
GUUCCGUUGAAGUAAGGGUAACGCGUCUCCCUCCUAAAGAGUAGACUGCGGGUUCGAGUCCCGUACGGAACG	≤ 0.5
GUUCCGUUGACGUAAUGGUAACGCGUAUCCCUCCUUUGGAGAAGACUCCGGGUUCGAGUCCCGUACGGAACG	≤ 0.5
GUUCCGUUGAUGUAAUGGUAACGCGUCUCCCUCCUAAGGAGAAGACUGCGGGUUCGACUCCCGUUCGGAACG	≤ 0.5
GUUCCGUUGACGUAAUGGUAACGGGUCUCCCUCCUAAGGGGAAGAGUGCGGGUUCGAGUCCCGUACGGAACG	0.556
GUUCCGUUGACGUAAUGGUAACGCGUCUCCCUCCUAAGGAGAAGACUGCGGGUUCGCGUCCCGUACGGAACG	0.525
GUUCCGUUGAGGUAAUGGUAACGCGUCUCGCUCCUAAGGAGAAGACUGCGGGUUCGGAACCCGUACGGAACG	≤ 0.5
GUUCCGUUGACGUAAUGGUAAGGCGUUUCCCUCCUAAGGAGAAGACUGCGGGUUCAAGUCCCGUACGGAACG	≤ 0.5
GUUCCGUUGACGUAAUGGUAACGCGUCUCACUCCUAAGGAGAAGACUGCGGGUUCGAGUCCCGUACGGAGCG	≤ 0.5
GUUCCGUUGAUGUAAUGGUAAUGCGUCUCCCUCCUAAGGAGAAGACUGCGGGUUCGUGUCCCGUACGGAACG	≤ 0.5
GUUCCGUUGACGUAAUGGUAACGGGUUUCCCUCCUAAGGAGAAGACUGCGGGUUCGAGUCCCGUACGGAACG	0.547

Variant	yeast fitness
GUUCCGUUGACGUAAUGGUAAUGCGUCUCCCUCCUAAGGAGAAGACUGCGGGUUCCAGUCCCGUACGGUACG	≤ 0.5
GUUCCGUUGACGUAAUGGUAACGCGUGUCCCUCCUAAGGAGAAGACUGCGGGUUAGAGUCACGUACGGAACG	≤ 0.5
GUUCCGUUGACGUAAUGGUAACGCGUCUUCCUCCUAAGGAGAACACUGCGGGUUCGAGUUCCGUACGGAACG	≤ 0.5
GUUCCGUUGACGUAAUGGUAAUGCGUCUCCCUCCUAAGGAGAAGACCGCGGGUUCGAGUCCCGUACGGAACG	≤ 0.5
GUUCCGUUGACGUAAUGGUAACGCGUCUUCUUCCUAAGGAGAAGACUCCGGGUACGAGUCCCGUACGGAACG	≤ 0.5
GUUCCGUUGACGUAAUGGUAACGCGUAUCCCUCCCAAGGAGAAGACUGCGGGUUCGAGUCCCGUACGGAACG	≤ 0.5
GUUCCGUUGACGUAAUGGUAACGCGUCUCCCUCCUAAGGAGAAGACUGCGGGUUCGAGUCCCGUGCGGAACG	0.627
GUUCCGUUGAGGUAAUGGUAACGCGUCUCCCUCCUAAGGAGAAGACUGCGGGUUCGAGUACCGUACUGAACG	0.512
GUUCCGUUGACGUAAUGGUAAUGCGUCUCCCUCCUAAGGAGAAGACUGCGGGUUCCAGUCCCGUACGGAACG	0.566
GUUCCGUUGACGUAAUGGUAACGCGUCUCCCUCCUAAGGAGAAGUCUGCGGGUUCGAGUCUCGUACGGAACG	0.536
GUUCCGUUGAGGUAAUGGUAACGCGUCACCCUUCUAAAGAGAAGACUGUGGGUUCGAGUCCCGUACGGAACG	≤ 0.5
GUUCCGUUGAUGUAAUGGUAACGCGUCUACCUCAUAAGGAGAAAACUGCGGGUUCGAGUCCCGUAGGGAACG	0.545
GUUCCGUUGACGUAAUGGUAACGCGUCUCCCUCCUAAGGAGAAGACUGCGGGUUCGCGCCCCGUACGGAACG	≤ 0.5
GUUCCGUUGAAGUAAUGGUAAUGCGUCUCCCUCGUAAGGAGACGACUCCGGGUUCGAGUCCCGUACGGAACG	0.585
GUUCCGUUGACGUAAUGGUAACGCGUCUCCCUCCUAAGGAGAAGCCUGCCCGUUUGAGUCCCGUACGAACCG	≤ 0.5
GUUCCGUUGACGUAAUGGUAACGAGUCUCCCUCCUAAGGAGAAAACUGCGGGUUCGAGUCCCGUACGGAACG	0.553
GUUCCGUUGACGUAAUGGUAACGGGUCUCCCUCCUAAGGAGAAGACCGCGGGUUCGAGUCCUGUACGGAACG	≤ 0.5
GUUCCGUUGACGUAAUGGUAACGUGUCUCCCUCCUCAGGAGAAGACUGCGGGUUCGAGUCCCGUACGGCACG	0.534
